Seven compounds from ChEMBL document CHEMBL3244085, “Synthesis and biological evaluation of 10-oxa-11-deoxyprostaglandin E1 and 10-nor-9,11-secoprostaglandin F1 and their derivatives” (1978) can be followed below.

Experiment [1] has as its system Hamster. Briefly: Interruption of pregnancy in hamster at 1 mg, sc administered on day 3 of pregnancy. The class given is functional, organism-based. As to conditions: Cricetinae. The method in brief:
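Pregnant hamsters, ten per compound. A single 1 mg per animal dose is given subcutaneously in ethanol on day 3 of pregnancy, and interruption of pregnancy is scored (modified Giannina method).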

The next experiment concerns Cricetinae. Briefly: Induction of uterus contraction in hamster at 20 ug. The class given is functional, tissue-based. The method in brief:
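Isolated hamster uterine strip in vitro, Holton method; compound added at 20 µg and scored for oxytocin-like contractile activity.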

For experiment [2], the system named is Gerbillinae. Description: Inhibition of PGE2-induced colon smooth muscle contraction in gerbil at […] pretreated for 30 seconds followed by PGE2-challenge measured after 90 seconds. The class given is functional. The method in brief: (§1)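 Isolated colon smooth muscle from male gerbils in a chamber (Holton method). Compound is introduced at the stated level per 15 mL; 30 s later 40 ng PGE2 is added. Antagonism is read as % inhibition of the PGE2 response.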

Experiment [3] in a line: (§2) Inhibition of PGE2-induced colon smooth muscle contraction in gerbil at 20 ug/15 ml pretreated for 30 seconds followed by PGE2-challenge measured after 90 seconds relative to control. Type of experiment: functional, Gerbillinae. A digest of the protocol: as §1
Experiment [4] in a line: (§3) Inhibition of PGE2-induced colon smooth muscle contraction in gerbil at 40 ug/15 ml pretreated for 30 seconds followed by PGE2-challenge measured after 90 seconds relative to control. The class given is functional, Gerbillinae. A digest of the protocol: as §1
The nature of experiment [5]: (§4) Inhibition of PGE2-induced colon smooth muscle contraction in gerbil at 80 ug/15 ml pretreated for 30 seconds followed by PGE2-challenge measured after 90 seconds relative to control. The class given is functional, Gerbillinae. A digest of the protocol: as §1
A short description of experiment [6]: (§5) Inhibition of PGE2-induced colon smooth muscle contraction in gerbil at 125 ug/15 ml pretreated for 30 seconds followed by PGE2-challenge measured after 90 seconds relative to control. The class given is functional, Gerbillinae. A digest of the protocol: as §1
Experiment [7] relates to Hamster. Briefly: Interruption of pregnancy in hamster at 12.5 ug, sc administered on day 3 of pregnancy relative to control. Type of experiment: functional, Cricetinae.
In experiment [8] the test system is Gerbillinae. The description is as §2. Type of experiment: functional. A digest of the protocol: as §1
Experiment [9] relates to Gerbillinae. The description is as §3. Type of experiment: functional. The method in brief: as §1
Experiment [10] relates to Gerbillinae. The experiment is described as §4. The class given is functional. The method in brief: as §1
Experiment [11] relates to Gerbillinae. Described as §5. Type of experiment: functional. A digest of the protocol:
as §1

Active and inactive are the calls of the source. No cut-off for these calls is given here.

Regarding `CCCCC[C@](C)(O)/C=C/[C@H]1COC(=O)[C@@H]1CCCCCCC(=O)OC` (racemic), the outcome with Hamster [1] and in the experiment with Cricetinae was inactive. Also, the inhibition entry in the experiment with Gerbillinae [2] was “inactive”.
`CCCCC[C@H](O)/C=C/[C@@H](CO)[C@H](CO)CCCCCCC(=O)OC`: the result in the experiment on Hamster [1] and in the experiment with Cricetinae was inactive. Moreover, the “inhibition (INH)” value in [3] is recorded as 0%; in experiment [4], 14%; in [5], 26%; in experiment [6], 41%.
As for `CCCCC[C@@](C)(O)/C=C/[C@H]1COC(=O)[C@@H]1CCCCCCC(=O)OC` (racemic), the outcome in the experiment on Hamster [1] and in the experiment with Cricetinae was inactive. The inhibition entry in the experiment with Gerbillinae [2] is “inactive”.
The compound `CCCCC[C@H](O)/C=C/[C@@H]1[C@@H](C/C=C\CCCC(=O)O)[C@@H](O)C[C@H]1O` [DINOPROST] had an Activity with Hamster [7] of 100%.
`CCCCC[C@H](O)/C=C/[C@H]1COC(=O)[C@@H]1CCCCCCC(=O)OC` (racemic): the result in the experiment with Hamster [1] and in the experiment with Cricetinae was inactive.
Take `CCCCC[C@@H](O)/C=C/[C@H]1COC(=O)[C@@H]1CCCCCCC(=O)OC` (single isomer, unassigned): the result in the experiment on Hamster [1] and in the experiment with Cricetinae was inactive.
Regarding `CCCCC[C@@H](O)/C=C/[C@@H](CO)[C@H](CO)CCCCCCC(=O)OC`, the result with Hamster [1] and in the experiment with Cricetinae was inactive. Besides, the inhibition entry with Gerbillinae [8], with Gerbillinae [9], with Gerbillinae [10] and in the experiment with Gerbillinae [11] was “inactive” in each case.
